Reference: ChEMBL document CHEMBL3861996, “Arylsulfonamide derivatives of (aryloxy)ethyl pyrrolidines and piperidines as α1-adrenergic receptor antagonist with uro-selective activity” (Bioorg Med Chem, 2016)

Legend:
[1] = molecular target: T1, Adrenergic receptor alpha-2 (Rattus norvegicus, UniProt P22086+P19328+P22909); assay: Displacement of [3H]-Clonidine from alpha2 adrenergic receptor in rat brain cerebral cortex membranes by liquid scintillation counting analysis; type: cell membranes, Membrane
T1 sequence (P22086 whole entry): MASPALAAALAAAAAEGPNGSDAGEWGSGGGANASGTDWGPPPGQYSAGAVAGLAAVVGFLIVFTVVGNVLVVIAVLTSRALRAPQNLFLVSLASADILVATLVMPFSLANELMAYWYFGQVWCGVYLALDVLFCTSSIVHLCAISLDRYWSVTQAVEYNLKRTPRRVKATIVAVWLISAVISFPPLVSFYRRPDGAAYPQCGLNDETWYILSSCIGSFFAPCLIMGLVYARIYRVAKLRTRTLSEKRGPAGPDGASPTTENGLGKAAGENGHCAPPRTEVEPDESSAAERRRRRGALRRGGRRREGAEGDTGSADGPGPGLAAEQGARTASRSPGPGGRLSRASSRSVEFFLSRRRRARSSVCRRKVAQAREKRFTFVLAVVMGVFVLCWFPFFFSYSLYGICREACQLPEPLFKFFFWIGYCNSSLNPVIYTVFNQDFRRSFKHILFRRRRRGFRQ
T1 sequence (P19328 whole entry): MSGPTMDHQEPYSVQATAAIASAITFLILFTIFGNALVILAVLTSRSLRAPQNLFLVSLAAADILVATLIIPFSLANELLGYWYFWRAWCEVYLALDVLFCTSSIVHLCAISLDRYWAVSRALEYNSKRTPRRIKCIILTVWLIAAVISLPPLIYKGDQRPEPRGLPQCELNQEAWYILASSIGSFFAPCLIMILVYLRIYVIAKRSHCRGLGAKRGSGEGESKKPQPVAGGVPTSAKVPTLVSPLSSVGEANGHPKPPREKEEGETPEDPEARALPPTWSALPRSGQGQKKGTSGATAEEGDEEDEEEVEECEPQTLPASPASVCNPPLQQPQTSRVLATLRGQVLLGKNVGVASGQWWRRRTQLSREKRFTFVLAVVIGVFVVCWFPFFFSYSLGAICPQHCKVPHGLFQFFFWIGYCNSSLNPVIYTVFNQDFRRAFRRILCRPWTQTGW
T1 sequence (P22909 whole entry): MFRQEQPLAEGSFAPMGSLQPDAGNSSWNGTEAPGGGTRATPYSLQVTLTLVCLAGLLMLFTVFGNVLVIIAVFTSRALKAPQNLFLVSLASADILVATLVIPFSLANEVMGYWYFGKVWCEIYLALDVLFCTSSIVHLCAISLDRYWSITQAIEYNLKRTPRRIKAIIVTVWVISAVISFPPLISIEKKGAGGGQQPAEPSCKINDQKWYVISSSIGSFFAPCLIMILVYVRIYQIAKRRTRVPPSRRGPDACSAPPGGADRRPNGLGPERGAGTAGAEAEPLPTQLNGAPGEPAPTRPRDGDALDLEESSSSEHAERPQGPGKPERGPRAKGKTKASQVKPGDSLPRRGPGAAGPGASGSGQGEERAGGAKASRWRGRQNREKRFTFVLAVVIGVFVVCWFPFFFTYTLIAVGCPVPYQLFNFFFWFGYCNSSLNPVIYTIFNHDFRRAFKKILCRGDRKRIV
Summary of the method: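 Rat cerebral cortex homogenized in ice-cold 50 mM Tris–HCl (pH 7.6), spun at 20,000 g for 20 min (0–4 °C), resuspended and spun again. Membranes incubated with 0.2 nM [3H]-prazosin (α1) or 2 nM [3H]-clonidine (α2) and seven to eight compound concentrations (10^-11 to 10^-4 M). Non-specific binding defined with 10 µM phentolamine (prazosin) or 10 µM clonidine (clonidine). Ended by GF/C filtration, counted by liquid scintillation. Run in duplicate; Ki from two independent experiments.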

[2] = molecular target: T2, Alpha-1A adrenergic receptor (Homo sapiens, UniProt P35348); assay: Intrinsic activity at alpha1A adrenergic receptor (unknown origin) assessed as inhibition of agonist induced effect preincubated for 30 mins followed by agonist addition measured after 5 hrs in presence of CCF4-AM by cell based beta lactamase reporter gene assay
T2 sequence (P35348 whole entry): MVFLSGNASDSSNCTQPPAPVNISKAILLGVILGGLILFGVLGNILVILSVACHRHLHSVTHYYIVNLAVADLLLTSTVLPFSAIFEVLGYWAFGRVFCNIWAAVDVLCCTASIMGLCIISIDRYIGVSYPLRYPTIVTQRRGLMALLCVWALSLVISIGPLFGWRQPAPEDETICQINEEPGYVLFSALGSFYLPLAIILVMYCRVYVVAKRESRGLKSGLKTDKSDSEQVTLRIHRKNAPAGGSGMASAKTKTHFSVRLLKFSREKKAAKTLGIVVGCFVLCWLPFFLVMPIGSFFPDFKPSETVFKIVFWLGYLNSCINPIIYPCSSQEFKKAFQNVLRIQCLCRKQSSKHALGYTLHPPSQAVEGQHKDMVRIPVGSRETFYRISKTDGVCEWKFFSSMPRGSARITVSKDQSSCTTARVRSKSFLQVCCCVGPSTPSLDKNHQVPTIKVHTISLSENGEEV
Summary of the method: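 Antagonist mode: 8 compound concentrations (10^-4–10^-11 M), then after 30 min standard agonist at EC80. Incubated 5 h at 37 °C/5% CO2, then loaded with CCF4-AM FRET substrate for 2 h at room temperature. Fluorescence read-out. Mean EC50 from three experiments.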

[3] = Selectivity ratio of EC50 for human alpha1B adrenergic receptor expressed in CHOK1 cells co-expressing aequorin assessed as inhibition of agonist induced calcium mobilization to EC50 for alpha1A adrenergic receptor (unknown origin) assessed as inhibition of agonist induced effect; type: cell-based; conditions: cho-k1
[4] = molecular target: T3, 5-hydroxytryptamine receptor 1A (Homo sapiens) (UniProt P08908); assay: Displacement of [3H]-8-OH-DPAT from human 5-HT1A receptor expressed in CHO-K1 cell membranes at 1 uM after 1 hr by micro beta2 scintillation counting analysis
T3 sequence (whole entry): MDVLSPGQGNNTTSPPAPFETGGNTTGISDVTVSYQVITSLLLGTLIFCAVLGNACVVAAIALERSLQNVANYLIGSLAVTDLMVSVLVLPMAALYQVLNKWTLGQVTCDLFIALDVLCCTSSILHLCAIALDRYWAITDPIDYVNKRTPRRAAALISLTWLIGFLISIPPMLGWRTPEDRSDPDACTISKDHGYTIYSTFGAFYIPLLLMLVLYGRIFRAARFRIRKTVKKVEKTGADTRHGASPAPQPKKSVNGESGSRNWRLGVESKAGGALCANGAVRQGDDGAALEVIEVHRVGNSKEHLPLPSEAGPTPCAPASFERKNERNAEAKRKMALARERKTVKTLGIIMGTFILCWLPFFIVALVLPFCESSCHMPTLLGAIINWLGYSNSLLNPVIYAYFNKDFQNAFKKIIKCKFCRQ
Summary of the method: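 Membranes of CHO-K1 cells stably expressing human 5-HT1A or 5-HT7 receptor. Buffer 50 mM Tris–HCl, 0.1 mM EDTA, 10 mM MgCl2. Each compound screened at final 10 µM and 1 µM. Incubation at 37 °C, 1 h for 5-HT1A and 2 h for 5-HT7. Non-specific binding defined with 10 µM 5-HT (5-HT1A) or 10 µM methiothepine (5-HT7). Output is percent inhibition of specific binding.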

| Structure (SMILES) | Ki [1] [nM] | EC50 [2] [nM] | inhibition [4] [%] | Ratio EC50 [3] |
| --- | --- | --- | --- | --- |
| CC(C)Oc1ccccc1OCCN1CCC(CNS(=O)(=O)c2cccc3cccnc23)CC1 | 947 | 34.1 | 61 | 3.07 |
| COc1ccccc1OCCN1CCC(CNS(=O)(=O)c2cc(Cl)ccc2F)CC1 | 1345 | 148 |  | 0.08 |
| COc1ccccc1OCCN1CCC(CNS(=O)(=O)c2cncc3ccccc23)CC1 | 695 | 140 | 78 | 3.68 |
| COc1ccccc1OCCN1CCC(CNS(=O)(=O)c2cccc(Cl)c2)CC1 | 439 | 121 |  | 0.13 |

Continued by falling EC50 [2], values first:

| Ki [1] [nM] | EC50 [2] [nM] | inhibition [4] [%] | Structure (SMILES) | Ratio EC50 [3] |
| --- | --- | --- | --- | --- |
| 2140 | 192 |  | COc1ccc(S(=O)(=O)NC2CCN(CCOc3ccccc3OC)CC2)cc1OC | 2.4 |
| 644 | 161 | 72 | COc1ccc(S(=O)(=O)NCC2CCN(CCOc3ccccc3OC)CC2)cc1OC | 3.73 |
| 297 | 99.7 | 69 | COc1ccccc1OCCN1CCC(NS(=O)(=O)c2cncc3ccccc23)CC1 | 6.1 |
| 678 | 84.2 |  | COc1ccccc1OCCN1CCC(CNS(=O)(=O)c2cccc(Cl)c2F)CC1 | 0.17 |
| 1212 | 11.1 | 59 | CC(C)Oc1ccccc1OCCN1CCC(CNS(=O)(=O)c2cccc(Cl)c2F)CC1 | 3.8 |
